Reference: ChEMBL document CHEMBL1143835, “Antipropionibacterial activity of BAL19403, a novel macrolide antibiotic” (2007)
Values after ≈ are worked out from the molar mass of the structure shown.

Legend:
[1] = system: Cutibacterium acnes; test: Antibacterial activity against drug-resistant Propionibacterium acnes P401:5 after 48 hrs by broth microdilution method; assay type: functional
In short: (§1)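 Broth microdilution MIC in Wilkins-Chalgren broth without lysed horse blood, following CLSI anaerobe guidelines. Plates were held in anaerobic jars with atmosphere generators (O2 <0.1% by 2.5 h, CO2 >15% by 24 h) at 35 to 37°C for 48 h. Growth was read with an illuminated plate reader and magnifying mirror.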

[2] = system: Cutibacterium acnes; test: Antibacterial activity against drug-resistant Propionibacterium acnes SW10 after 48 hrs by broth microdilution method; assay type: functional; in short: as §1
[3] = system: Cutibacterium acnes; test: Antibacterial activity against drug-resistant Propionibacterium acnes SW11 after 48 hrs by broth microdilution method; assay type: functional; in short: as §1
[4] = system: Cutibacterium acnes; test: Antibacterial activity against drug-resistant Propionibacterium acnes P95 after 48 hrs by broth microdilution method; assay type: functional; in short: as §1
[5] = system: Cutibacterium acnes; test: Antibacterial activity against drug-resistant Propionibacterium acnes SP64E after 48 hrs by broth microdilution method; assay type: functional; in short: as §1
[6] = system: Cutibacterium acnes; test: Antibacterial activity against drug-resistant Propionibacterium acnes EG7NS after 48 hrs by broth microdilution method; assay type: functional; in short: as §1
[7] = system: Cutibacterium acnes; test: MBC/MIC ratio of Propionibacterium acnes EG7NS; assay type: functional
In short: (§2)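 MIC by CLSI broth microdilution in Wilkins-Chalgren broth in anaerobic jars (O2 <0.1%, CO2 >15%), read after 48 h at 35–37°C on an illuminated plate reader. For MBC, samples were plated onto Wilkins-Chalgren agar and incubated anaerobically for 72 h at 35–37°C before growth was scored.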

[8] = system: Cutibacterium acnes; test: Antibacterial activity against drug-resistant Propionibacterium acnes SW26 after 48 hrs by broth microdilution method; assay type: functional; in short: as §1
[9] = system: Cutibacterium acnes; test: MBC/MIC ratio of Propionibacterium acnes P95; assay type: functional; in short: as §2
[10] = system: Cutibacterium acnes; test: Antibacterial activity against drug-resistant Propionibacterium acnes GE46EB after 48 hrs by broth microdilution method; assay type: functional; in short: as §1
[11] = system: Staphylococcus aureus; test: Antibacterial activity against methicillin-resistant Staphylococcus aureus after 20 to 24 hrs by broth microdilution method
[12] = system: Corynebacterium minutissimum; test: Antibacterial activity against Corynebacterium minutissimum after 48 hrs by broth microdilution method; assay type: functional
In short: (§3)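 Broth microdilution per CLSI in cation-adjusted Mueller-Hinton broth supplemented with 0.5% (vol/vol) Tween 80. Plates incubated at 35°C in ambient air for 44 to 48 h, then read visually. MICs in μg/ml; a geometric mean MIC was calculated across the corynebacterial strains.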

[13] = system: Streptococcus equi subsp. zooepidemicus; test: Antibacterial activity against Streptococcus equi subsp. zooepidemicus after 48 hrs by broth microdilution method; assay type: functional
[14] = system: Cutibacterium acnes; test: Antibacterial activity against drug-resistant Propionibacterium acnes SW16 after 48 hrs by broth microdilution method; assay type: functional; in short: as §1
[15] = system: Propionibacterium granulosum; test: Antibacterial activity against drug-resistant Propionibacterium granulosum NCTC-11865 after 48 hrs by broth microdilution method; assay type: functional; conditions: Cutibacterium granulosum, NCTC-11865, 48 h; in short: as §1
[16] = system: Staphylococcus aureus; test: Antibacterial activity against methicillin-susceptible Staphylococcus aureus after 48 hrs by broth microdilution method; assay type: functional
[17] = system: Cutibacterium acnes; test: Antibacterial activity against drug-resistant Propionibacterium acnes P95 after 72 hrs; assay type: functional
In short: (§4)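 MBC for P. acnes followed MIC assays by standard methodology. Samples were plated on Wilkins-Chalgren agar, incubated anaerobically in GENbox jars at 35 to 37°C, and examined for growth after 72 h.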

[18] = system: Cutibacterium acnes; test: MBC/MIC ratio of Propionibacterium acnes SW3CD; assay type: functional; in short: as §2
[19] = system: Corynebacterium jeikeium; test: Antibacterial activity against Corynebacterium jeikeium after 48 hrs by broth microdilution method; assay type: functional; in short: as §3
[20] = system: Cutibacterium acnes; test: Antibacterial activity against drug-resistant Propionibacterium acnes SW101T after 48 hrs by broth microdilution method; assay type: functional; in short: as §1
[21] = system: Cutibacterium acnes; test: Antibacterial activity against drug-resistant Propionibacterium acnes D-04/97 after 48 hrs by broth microdilution method; assay type: functional; in short: as §1
[22] = system: Staphylococcus epidermidis; test: Antibacterial activity against Staphylococcus epidermidis after 48 hrs by broth microdilution method; assay type: functional
[23] = system: Corynebacterium diphtheriae; test: Antibacterial activity against Corynebacterium diphtheriae after 48 hrs by broth microdilution method; assay type: functional; in short: as §3
[24] = system: Cutibacterium acnes; test: Antibacterial activity against drug-resistant Propionibacterium acnes EG7NS after 72 hrs; assay type: functional; in short: as §4
[25] = system: Cutibacterium acnes; test: Antibacterial activity against drug-resistant Propionibacterium acnes P429:1 (SC) after 48 hrs by broth microdilution method; assay type: functional; in short: as §1
[26] = system: Cutibacterium acnes; test: Antibacterial activity against drug-resistant Propionibacterium acnes EG13NS after 48 hrs by broth microdilution method; assay type: functional; in short: as §1
[27] = system: Cutibacterium acnes; test: Antibacterial activity against drug-resistant Propionibacterium acnes SW101CDA after 48 hrs by broth microdilution method; assay type: functional; in short: as §1
[28] = system: Cutibacterium acnes; test: Antibacterial activity against drug-resistant Propionibacterium acnes EG3NS after 48 hrs by broth microdilution method; assay type: functional; in short: as §1
[29] = system: Cutibacterium acnes; test: Antibacterial activity against drug-resistant Propionibacterium acnes P425:1 after 48 hrs by broth microdilution method; assay type: functional; in short: as §1
[30] = system: Cutibacterium acnes; test: Antibacterial activity against drug-resistant Propionibacterium acnes SW54EA after 48 hrs by broth microdilution method; assay type: functional; in short: as §1
[31] = system: Cutibacterium acnes; test: Antibacterial activity against drug-resistant Propionibacterium acnes SW17 after 48 hrs by broth microdilution method; assay type: functional; in short: as §1
[32] = system: Corynebacterium amycolatum; test: Antibacterial activity against Corynebacterium amycolatum after 48 hrs by broth microdilution method; assay type: functional; in short: as §3
[33] = system: Cutibacterium acnes; test: Antibacterial activity against drug-resistant Propionibacterium acnes OK8/97 after 48 hrs by broth microdilution method; assay type: functional; in short: as §1
[34] = system: Cutibacterium acnes; test: Antibacterial activity against drug-resistant Propionibacterium acnes GE4E after 48 hrs by broth microdilution method; assay type: functional; in short: as §1
[35] = system: Streptococcus pyogenes; test: Antibacterial activity against Streptococcus pyogenes after 20 to 24 hrs by broth microdilution method
[36] = system: Cutibacterium acnes; test: Antibacterial activity against drug-resistant Propionibacterium acnes P429:1 (BC) after 48 hrs by broth microdilution method; assay type: functional; in short: as §1
[37] = system: Cutibacterium acnes; test: Antibacterial activity against drug-resistant Propionibacterium acnes P:413 after 48 hrs by broth microdilution method; assay type: functional; in short: as §1
[38] = system: Staphylococcus aureus; test: Antibacterial activity against borderline oxacillin-resistant Staphylococcus aureus after 20 to 24 hrs by broth microdilution method
[39] = Antibacterial activity against Streptococcus dysgalactiae subsp. dysgalactiae after 48 hrs by broth microdilution method; assay type: functional
[40] = system: Cutibacterium acnes; test: Antibacterial activity against drug-resistant Propionibacterium acnes FG7E after 48 hrs by broth microdilution method; assay type: functional; in short: as §1
[41] = system: Cutibacterium acnes; test: Antibacterial activity against drug-resistant Propionibacterium acnes P322:2 after 48 hrs by broth microdilution method; assay type: functional; in short: as §1
[42] = system: Cutibacterium acnes; test: Antibacterial activity against drug-resistant Propionibacterium acnes SW3CD after 48 hrs by broth microdilution method; assay type: functional; in short: as §1
[43] = system: Cutibacterium acnes; test: Antibacterial activity against drug-resistant Propionibacterium acnes SW3CD after 72 hrs; assay type: functional; in short: as §4
[44] = system: Propionibacterium granulosum; test: Antibacterial activity against drug-resistant Propionibacterium granulosum QK6/92 after 48 hrs by broth microdilution method
[45] = system: Cutibacterium acnes; test: MBC/MIC ratio of Propionibacterium acnes SW101T; assay type: functional; in short: as §2
[46] = system: Cutibacterium acnes; test: MBC/MIC ratio of Propionibacterium acnes GE4E; assay type: functional; in short: as §2
[47] = system: Cutibacterium acnes; test: Antibacterial activity against drug-resistant Propionibacterium acnes SW101T after 72 hrs; assay type: functional; in short: as §4
[48] = system: Cutibacterium acnes; test: Antibacterial activity against drug-resistant Propionibacterium acnes GE4E after 72 hrs; assay type: functional; in short: as §4

CC[C@H]1OC(=O)[C@H](C)[C@@H](O[C@H]2C[C@@](C)(OC)[C@@H](O)[C@H](C)O2)[C@H](C)[C@@H](O[C@@H]2O[C@H](C)C[C@H](N(C)C)[C@H]2O)[C@](C)(O)C[C@@H](C)C(=O)[C@H](C)[C@@H](O)[C@]1(C)O [ERYTHROMYCIN]
MIC [1]: 2 µg/mL (≈ 2.73 µM)
MIC [2]: ≤ 0.06 µg/mL
MIC [3]: 0.125 µg/mL (≈ 0.17 µM)
MIC [4]: 4 µg/mL (≈ 5.45 µM)
MIC [5]: > 512 µg/mL
MIC [6]: ≤ 0.06 µg/mL
Ratio [7]: >=533
MIC [8]: ≤ 0.06 µg/mL
Ratio [9]: >8
MIC [10]: > 512 µg/mL
MIC [11]: 3.26 µg/mL (≈ 4.44 µM)
MIC [12]: 1.47 µg/mL (≈ 2 µM)
MIC [13]: 0.14 µg/mL (≈ 0.191 µM)
MIC [14]: ≤ 0.06 µg/mL
MIC [15]: 0.125 µg/mL (≈ 0.17 µM)
MIC [16]: 3.26 µg/mL (≈ 4.44 µM)
MBC [17]: > 32 µg/mL
Ratio [18]: >=2
MIC [19]: 1.47 µg/mL (≈ 2 µM)
MIC [20]: > 512 µg/mL
MIC [21]: ≤ 0.06 µg/mL
MIC [22]: 3 µg/mL (≈ 4.09 µM)
MIC [23]: 1.47 µg/mL (≈ 2 µM)
MBC [24]: > 32 µg/mL
MIC [25]: 4 µg/mL (≈ 5.45 µM)
MIC [26]: ≤ 0.06 µg/mL
MIC [27]: > 512 µg/mL
MIC [28]: ≤ 0.06 µg/mL
MIC [29]: > 512 µg/mL
MIC [30]: > 512 µg/mL
MIC [31]: ≤ 0.06 µg/mL
MIC [32]: 1.47 µg/mL (≈ 2 µM)
MIC [33]: 0.125 µg/mL (≈ 0.17 µM)
MIC [34]: > 512 µg/mL
MIC [35]: 0.32 µg/mL (≈ 0.436 µM)
MIC [36]: 2 µg/mL (≈ 2.73 µM)
MIC [37]: ≤ 0.06 µg/mL
MIC [38]: 3.26 µg/mL (≈ 4.44 µM)
MIC [39]: 0.09 µg/mL (≈ 0.123 µM)
MIC [40]: > 512 µg/mL
MIC [41]: > 512 µg/mL
MIC [42]: ≤ 0.06 µg/mL
MBC [43]: 0.125 µg/mL (≈ 0.17 µM)
MIC [44]: 0.5 µg/mL (≈ 0.681 µM)

CN(C)[C@@H]1C(O)=C(C(N)=O)C(=O)[C@@]2(O)C(O)=C3C(=O)c4c(O)cccc4[C@@](C)(O)[C@H]3C[C@@H]12 [TETRACYCLINE]
MIC [1]: 32 µg/mL (≈ 72 µM)
MIC [2]: 0.5 µg/mL (≈ 1.13 µM)
MIC [3]: 2 µg/mL (≈ 4.5 µM)
Ratio [45]: >1
MIC [4]: 0.5 µg/mL (≈ 1.13 µM)
MIC [5]: 1 µg/mL (≈ 2.25 µM)
MIC [6]: ≤ 0.06 µg/mL
Ratio [7]: >=533
MIC [8]: 0.5 µg/mL (≈ 1.13 µM)
Ratio [9]: >64
MIC [10]: 1 µg/mL (≈ 2.25 µM)
Ratio [46]: >16
MBC [47]: > 32 µg/mL
MIC [11]: 3.17 µg/mL (≈ 7.13 µM)
MIC [12]: 5.16 µg/mL (≈ 11.6 µM)
MIC [13]: 8 µg/mL (≈ 18 µM)
MIC [14]: 0.25 µg/mL (≈ 0.563 µM)
MIC [15]: 0.5 µg/mL (≈ 1.13 µM)
MIC [16]: 3.17 µg/mL (≈ 7.13 µM)
MBC [17]: 32 µg/mL (≈ 72 µM)
Ratio [18]: >32
MIC [19]: 5.16 µg/mL (≈ 11.6 µM)
MIC [20]: 32 µg/mL (≈ 72 µM)
MIC [21]: 1 µg/mL (≈ 2.25 µM)
MIC [22]: 7.55 µg/mL (≈ 17 µM)
MIC [23]: 5.16 µg/mL (≈ 11.6 µM)
MBC [24]: > 32 µg/mL
MIC [25]: ≥ 32 µg/mL
MIC [26]: 1 µg/mL (≈ 2.25 µM)
MIC [27]: ≤ 0.06 µg/mL
MIC [28]: 0.5 µg/mL (≈ 1.13 µM)
MIC [29]: 16 µg/mL (≈ 36 µM)
MIC [30]: 0.5 µg/mL (≈ 1.13 µM)
MIC [31]: 0.25 µg/mL (≈ 0.563 µM)
MIC [32]: 5.16 µg/mL (≈ 11.6 µM)
MIC [33]: 0.5 µg/mL (≈ 1.13 µM)
MIC [34]: 2 µg/mL (≈ 4.5 µM)
MIC [35]: 3.25 µg/mL (≈ 7.31 µM)
MIC [36]: 1 µg/mL (≈ 2.25 µM)
MIC [37]: 16 µg/mL (≈ 36 µM)
MIC [38]: 3.17 µg/mL (≈ 7.13 µM)
MIC [39]: 4.58 µg/mL (≈ 10.3 µM)
MIC [40]: 32 µg/mL (≈ 72 µM)
MIC [41]: 32 µg/mL (≈ 72 µM)
MIC [42]: 1 µg/mL (≈ 2.25 µM)
MBC [43]: > 32 µg/mL
MBC [48]: > 32 µg/mL
MIC [44]: 1 µg/mL (≈ 2.25 µM)
